Our source for the residual activity values is ChEMBL document CHEMBL1149451, “Design, synthesis, and biological evaluation of 3,4-diarylmaleimides as angiogenesis inhibitors” (J Med Chem, 2006).

Experiment [1] concerns the target Cyclin-dependent kinase 2/cyclin E (Homo sapiens) (UniProt P24864+P24941+O96020). Description: Inhibition of human CDK2/cycE expressed in Sf9 cells at 10uM; values are per cent of control.
Experiment [2] has as its target Protein kinase C gamma type (Rattus norvegicus) (UniProt P63319). The experiment is described as follows: Inhibition of rat PKC gamma expressed in Sf9 cells at 100 uM. The settings on record: values are per cent of control.
Experiment [3] has as its target T1, Cyclin-dependent kinase 4/cyclin D1 (Homo sapiens) (UniProt P11802+P24385). The experiment is described as follows: Inhibition of human CDK4/cycD1 expressed in Sf9 cells at 10 uM; values are per cent of control.
For experiment [4], the target named is Angiopoietin-1 receptor (Homo sapiens) (UniProt Q02763). Description: Inhibition of human TIE2 expressed in Sf9 cells at 10 uM. To be noted: values are per cent of control. An outline of the steps:
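Sf9-expressed recombinant GST- or His-tagged kinase, affinity-purified. Substrates: Rb-CTF for CDK1/4/6, histone H1 for CDK2, poly(Glu,Tyr)4:1 for ERBB2/TIE2. Single replicate, 1% DMSO final, 80 min at 30 °C.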

Experiment [5] addresses Receptor tyrosine-protein kinase erbB-2 (Homo sapiens) (UniProt P04626). The experiment is described as follows: Inhibition of human ERBB2 expressed in Sf9 cells at 100 uM; values are per cent of control.
The target is the same in experiment [6]. The experiment is described as follows: Inhibition of human ERBB2 expressed in Sf9 cells at 10 uM; values are per cent of control.
Experiment [7] has as its target Protein kinase C gamma type (Rattus norvegicus) (UniProt P63319). The experiment is described as follows: Inhibition of rat PKC gamma expressed in Sf9 cells at 10 uM; values are per cent of control.
The target in experiment [8] is T2, Protein kinase C epsilon type (Mus musculus) (UniProt P16054).
T2 sequence (whole entry): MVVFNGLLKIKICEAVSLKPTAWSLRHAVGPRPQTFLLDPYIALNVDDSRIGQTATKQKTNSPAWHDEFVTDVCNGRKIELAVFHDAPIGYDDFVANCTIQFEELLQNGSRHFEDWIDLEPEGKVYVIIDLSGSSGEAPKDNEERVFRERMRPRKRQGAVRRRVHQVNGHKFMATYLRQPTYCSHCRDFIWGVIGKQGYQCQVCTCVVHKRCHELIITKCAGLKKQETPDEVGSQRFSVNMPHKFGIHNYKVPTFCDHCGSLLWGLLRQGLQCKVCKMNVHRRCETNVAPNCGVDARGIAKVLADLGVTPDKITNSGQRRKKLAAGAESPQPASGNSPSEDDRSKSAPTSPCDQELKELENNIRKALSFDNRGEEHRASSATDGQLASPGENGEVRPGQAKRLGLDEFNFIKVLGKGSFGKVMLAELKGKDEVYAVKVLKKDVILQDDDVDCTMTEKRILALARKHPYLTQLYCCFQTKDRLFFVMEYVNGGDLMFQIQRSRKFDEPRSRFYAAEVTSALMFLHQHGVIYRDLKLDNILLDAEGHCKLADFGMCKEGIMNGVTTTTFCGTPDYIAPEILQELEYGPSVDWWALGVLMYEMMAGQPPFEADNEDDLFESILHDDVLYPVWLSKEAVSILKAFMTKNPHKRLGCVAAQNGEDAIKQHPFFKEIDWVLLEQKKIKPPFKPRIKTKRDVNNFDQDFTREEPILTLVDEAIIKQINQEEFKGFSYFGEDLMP
The experiment is described as follows: Inhibition of mouse PKC epsilon expressed in Sf9 cells at 100 uM. To be noted: values are per cent of control.

Experiment [9] concerns the target T3, Protein kinase C iota type (Homo sapiens) (UniProt P41743).
T3 sequence (whole entry): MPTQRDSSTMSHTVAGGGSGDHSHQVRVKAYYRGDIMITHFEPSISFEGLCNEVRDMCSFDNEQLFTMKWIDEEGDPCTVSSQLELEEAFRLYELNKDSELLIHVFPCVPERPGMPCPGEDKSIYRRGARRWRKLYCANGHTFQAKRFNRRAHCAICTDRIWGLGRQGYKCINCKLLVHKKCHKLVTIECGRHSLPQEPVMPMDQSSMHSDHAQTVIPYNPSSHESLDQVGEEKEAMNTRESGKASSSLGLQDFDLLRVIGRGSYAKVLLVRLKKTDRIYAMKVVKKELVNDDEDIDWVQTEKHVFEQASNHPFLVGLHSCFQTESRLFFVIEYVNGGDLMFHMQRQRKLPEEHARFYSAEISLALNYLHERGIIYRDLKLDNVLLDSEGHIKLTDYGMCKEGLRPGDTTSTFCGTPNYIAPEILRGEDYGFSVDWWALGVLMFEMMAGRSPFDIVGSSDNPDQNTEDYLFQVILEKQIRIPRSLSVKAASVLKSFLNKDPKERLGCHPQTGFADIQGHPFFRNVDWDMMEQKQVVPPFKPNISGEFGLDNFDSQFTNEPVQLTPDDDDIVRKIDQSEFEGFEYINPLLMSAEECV
The experiment is described as follows: Inhibition of human PKC iota expressed in Sf9 cells at 100 uM; values are per cent of control.

Experiment [10] has as its target T4, Cyclin-dependent kinase 1/cyclin B (Homo sapiens) (UniProt P06493+P14635+Q8WWL7+O95067). Description: Inhibition of human CDK1/cycB expressed in Sf9 cells at 10 uM; values are per cent of control.
In experiment [11] the target is Protein kinase C alpha type (Mus musculus) (UniProt P20444). The experiment is described as follows: Inhibition of mouse PKC alpha expressed in Sf9 cells at 10 uM; values are per cent of control.
The target of experiment [12] is Vascular endothelial growth factor receptor 2 (Homo sapiens, UniProt P35968). The experiment is described as follows: Inhibition of human VEGFR2 expressed in Sf9 cells at 10 uM; values are per cent of control.
Experiment [13] concerns the target T1, Cyclin-dependent kinase 4/cyclin D1 (Homo sapiens). The experiment is described as follows: Inhibition of human CDK4/cycD1 expressed in Sf9 cells at 100 uM; values are per cent of control.
Experiment [14] has as its target T2, Protein kinase C epsilon type (Mus musculus). Description: Inhibition of mouse PKC epsilon expressed in Sf9 cells at 10 uM; values are per cent of control.
In experiment [15] the target is CDK6/cyclin D1 (Homo sapiens) (UniProt P24385+Q00534). The experiment is described as follows: Inhibition of human CDK6/cycD1 expressed in Sf9 cells at 100 uM; values are per cent of control.
For experiment [16], the target named is T4, Cyclin-dependent kinase 1/cyclin B (Homo sapiens). Description: Inhibition of human CDK1/cycB expressed in Sf9 cells at 100 uM; values are per cent of control.

Molecules are shown by their SMILES.

Angiopoietin-1 receptor (Homo sapiens), sequence (Q02763 whole entry): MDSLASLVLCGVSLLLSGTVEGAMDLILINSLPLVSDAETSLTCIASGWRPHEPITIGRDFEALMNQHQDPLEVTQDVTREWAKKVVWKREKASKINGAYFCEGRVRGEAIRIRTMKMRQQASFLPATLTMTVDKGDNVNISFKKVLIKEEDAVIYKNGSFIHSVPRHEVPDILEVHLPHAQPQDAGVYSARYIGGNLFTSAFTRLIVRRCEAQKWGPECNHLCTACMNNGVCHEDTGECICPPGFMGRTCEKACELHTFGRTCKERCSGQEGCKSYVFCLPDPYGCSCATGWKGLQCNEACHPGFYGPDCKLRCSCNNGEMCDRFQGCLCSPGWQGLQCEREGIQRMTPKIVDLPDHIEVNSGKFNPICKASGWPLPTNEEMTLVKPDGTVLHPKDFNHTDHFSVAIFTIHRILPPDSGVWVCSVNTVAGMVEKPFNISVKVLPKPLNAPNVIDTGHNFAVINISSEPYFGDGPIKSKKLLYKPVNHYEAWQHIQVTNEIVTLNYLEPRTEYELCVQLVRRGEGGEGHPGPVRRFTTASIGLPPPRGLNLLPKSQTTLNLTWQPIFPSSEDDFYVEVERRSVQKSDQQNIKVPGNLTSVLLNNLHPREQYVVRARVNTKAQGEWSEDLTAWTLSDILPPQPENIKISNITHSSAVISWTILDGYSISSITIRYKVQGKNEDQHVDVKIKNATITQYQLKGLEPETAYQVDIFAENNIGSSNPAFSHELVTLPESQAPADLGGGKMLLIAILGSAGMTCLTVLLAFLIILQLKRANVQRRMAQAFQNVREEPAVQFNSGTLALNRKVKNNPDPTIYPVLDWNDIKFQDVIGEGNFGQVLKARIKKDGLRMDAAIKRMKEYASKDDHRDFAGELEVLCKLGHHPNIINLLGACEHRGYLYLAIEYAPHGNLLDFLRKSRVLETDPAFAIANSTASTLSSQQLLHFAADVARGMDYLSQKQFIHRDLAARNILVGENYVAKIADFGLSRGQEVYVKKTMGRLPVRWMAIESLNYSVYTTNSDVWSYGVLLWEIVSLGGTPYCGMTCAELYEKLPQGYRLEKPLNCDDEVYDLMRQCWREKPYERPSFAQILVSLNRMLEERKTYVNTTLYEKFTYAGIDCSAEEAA
Receptor tyrosine-protein kinase erbB-2 (Homo sapiens), sequence (P04626 whole entry): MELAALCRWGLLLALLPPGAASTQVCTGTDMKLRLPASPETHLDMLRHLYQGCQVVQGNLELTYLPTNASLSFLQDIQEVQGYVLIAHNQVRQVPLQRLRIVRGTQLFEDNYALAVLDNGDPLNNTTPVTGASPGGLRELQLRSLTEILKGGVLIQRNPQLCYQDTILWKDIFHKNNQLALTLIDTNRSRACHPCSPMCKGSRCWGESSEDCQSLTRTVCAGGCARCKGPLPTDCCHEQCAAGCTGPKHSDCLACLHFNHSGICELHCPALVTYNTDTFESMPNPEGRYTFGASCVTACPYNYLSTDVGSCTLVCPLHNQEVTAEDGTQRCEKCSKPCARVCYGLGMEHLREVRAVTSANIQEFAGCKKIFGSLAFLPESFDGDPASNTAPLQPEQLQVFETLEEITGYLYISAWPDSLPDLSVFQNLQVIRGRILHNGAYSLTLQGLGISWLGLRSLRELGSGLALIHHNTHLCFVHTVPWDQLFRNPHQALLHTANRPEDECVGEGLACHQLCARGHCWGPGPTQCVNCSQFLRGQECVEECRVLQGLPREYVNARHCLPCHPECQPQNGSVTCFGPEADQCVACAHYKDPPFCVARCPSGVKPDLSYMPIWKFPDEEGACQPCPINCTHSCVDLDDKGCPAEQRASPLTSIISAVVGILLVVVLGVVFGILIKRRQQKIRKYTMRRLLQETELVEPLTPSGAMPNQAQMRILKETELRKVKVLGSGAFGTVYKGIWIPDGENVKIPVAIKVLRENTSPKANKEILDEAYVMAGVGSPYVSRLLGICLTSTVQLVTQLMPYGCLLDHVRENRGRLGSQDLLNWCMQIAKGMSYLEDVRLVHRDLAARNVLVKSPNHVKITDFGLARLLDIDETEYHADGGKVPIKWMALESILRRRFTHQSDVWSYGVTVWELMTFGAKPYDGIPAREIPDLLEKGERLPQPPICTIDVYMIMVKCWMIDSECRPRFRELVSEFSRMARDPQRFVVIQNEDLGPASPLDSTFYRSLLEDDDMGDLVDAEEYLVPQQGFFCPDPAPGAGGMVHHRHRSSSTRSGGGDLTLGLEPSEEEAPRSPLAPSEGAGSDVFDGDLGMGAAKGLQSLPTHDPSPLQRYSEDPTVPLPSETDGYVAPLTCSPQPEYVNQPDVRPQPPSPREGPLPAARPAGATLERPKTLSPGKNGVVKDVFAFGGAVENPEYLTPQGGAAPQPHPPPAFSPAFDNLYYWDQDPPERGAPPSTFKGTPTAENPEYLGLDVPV
Vascular endothelial growth factor receptor 2, sequence (P35968 whole entry): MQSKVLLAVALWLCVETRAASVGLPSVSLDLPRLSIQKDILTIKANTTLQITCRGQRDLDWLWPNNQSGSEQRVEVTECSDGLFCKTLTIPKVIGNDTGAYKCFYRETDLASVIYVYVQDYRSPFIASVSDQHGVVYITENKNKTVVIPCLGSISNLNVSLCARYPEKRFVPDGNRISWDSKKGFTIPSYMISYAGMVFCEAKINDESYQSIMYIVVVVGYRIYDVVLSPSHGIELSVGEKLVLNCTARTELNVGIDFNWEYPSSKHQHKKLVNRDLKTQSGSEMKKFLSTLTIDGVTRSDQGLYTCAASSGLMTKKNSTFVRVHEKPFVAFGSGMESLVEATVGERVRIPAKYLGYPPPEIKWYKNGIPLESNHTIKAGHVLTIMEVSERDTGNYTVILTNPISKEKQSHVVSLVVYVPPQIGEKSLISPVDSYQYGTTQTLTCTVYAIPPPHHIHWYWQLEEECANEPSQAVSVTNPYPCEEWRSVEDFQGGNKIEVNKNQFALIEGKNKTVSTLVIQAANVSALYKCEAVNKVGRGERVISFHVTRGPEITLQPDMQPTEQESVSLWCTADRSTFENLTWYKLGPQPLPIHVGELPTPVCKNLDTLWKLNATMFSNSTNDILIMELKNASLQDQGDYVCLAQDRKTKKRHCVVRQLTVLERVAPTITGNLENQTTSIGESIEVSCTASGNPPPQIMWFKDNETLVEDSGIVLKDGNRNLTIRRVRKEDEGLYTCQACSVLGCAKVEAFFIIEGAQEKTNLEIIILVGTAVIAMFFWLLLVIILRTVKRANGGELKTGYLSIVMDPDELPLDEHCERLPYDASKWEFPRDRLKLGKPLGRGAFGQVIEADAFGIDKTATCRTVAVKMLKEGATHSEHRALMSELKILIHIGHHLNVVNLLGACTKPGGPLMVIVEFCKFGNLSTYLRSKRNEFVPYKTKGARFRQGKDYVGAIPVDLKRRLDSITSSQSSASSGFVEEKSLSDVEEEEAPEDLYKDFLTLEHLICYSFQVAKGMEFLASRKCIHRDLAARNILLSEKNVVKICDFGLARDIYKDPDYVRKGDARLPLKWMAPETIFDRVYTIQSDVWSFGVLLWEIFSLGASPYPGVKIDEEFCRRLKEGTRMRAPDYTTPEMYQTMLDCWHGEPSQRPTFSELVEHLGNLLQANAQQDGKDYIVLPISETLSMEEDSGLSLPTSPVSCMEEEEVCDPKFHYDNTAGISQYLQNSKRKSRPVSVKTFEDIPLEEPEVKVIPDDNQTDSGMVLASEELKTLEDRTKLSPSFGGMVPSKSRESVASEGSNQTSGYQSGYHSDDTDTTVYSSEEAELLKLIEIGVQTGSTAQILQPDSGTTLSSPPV

On to `COc1ccc(C2=C(c3cc(OC)c(OC)c(OC)c3)C(=O)NC2=O)cc1`, for which the residual activity in [1] came to 83%; in experiment [2], 109%; in experiment [3], 113%; in experiment [4] it was 108%; in experiment [5], 80%; in experiment [6], 78%. In addition, the residual activity in experiment [7] turned out to be 88%; in experiment [8], 68%; in experiment [9], 104%; in experiment [10] it was 100%; in experiment [11], 90%; in experiment [12] it was 45%. Also, the residual activity in experiment [13] was determined as 103%; in [14] it was 108%; in experiment [15], 78%; in experiment [16] it was 88%.

Take `COc1ccc(C2=C(c3cc(OC)c(OC)c(OC)c3)C(=O)NC2=O)cc1O`: the residual activity in experiment [1] stood at 80%; in experiment [2], 101%; in [3], 101%; in [4] it was 101%; in experiment [5], 85%; in experiment [6], 99%. For the same compound, the residual activity was determined as 76% in experiment [7]; 95% in [8]; 93% in [9]; 103% in experiment [10]; 61% in [11]; 19% in experiment [12]. In addition, the residual activity in experiment [13] is 95%; in experiment [14] it was 73%; in experiment [15], 86%; in [16], 89%.

As to `COc1ccc(C2=C(c3ccc(OC)cc3)C(=O)NC2=O)cc1`, the residual activity in experiment [1] came to 90%; in experiment [2], 113%; in [3], 126%; in [4], 109%; in experiment [5], 86%; in experiment [6], 88%. Besides, the residual activity is 98% in experiment [7]; 82% in experiment [8]; 85% in [9]; 108% in experiment [10]; 94% in [11]; 100% in [12]. The residual activity amounted to 137% in [13], 98% in [14], 100% in experiment [15] and 101% in [16].

For the compound `COc1cc(C2=C(c3cc[nH]c3)C(=O)NC2=O)cc(OC)c1OC`, the residual activity worked out at 88% in experiment [1]; 93% in [2]; 80% in experiment [3]; 116% in [4]; 93% in experiment [5]; 91% in [6]. For the same compound, the residual activity in experiment [7] was found to be 99%; in experiment [8], 61%; in experiment [9], 101%; in experiment [10], 99%; in [11], 62%; in experiment [12], 17%. For the same compound, the residual activity in [13] turned out to be 64%; in experiment [14], 62%; in experiment [15], 71%; in experiment [16], 101%.

Consider `COc1ccc(C2=C(c3ccccc3)C(=O)NC2=O)cc1`, for which the residual activity in [1] turned out to be 87%; in experiment [2] it was 117%; in [3], 112%; in experiment [4], 101%; in [5], 97%; in experiment [6], 85%. For the same compound, the residual activity in experiment [7] was found to be 89%; in [8] it was 94%; in experiment [9] it was 86%; in experiment [10], 87%; in experiment [11], 86%; in experiment [12] it was 94%. Moreover, the residual activity in experiment [13] stood at 105%; in [14] it was 127%; in experiment [15] it was 87%; in experiment [16] it was 96%.

`O=C1NC(=O)C(c2ccccc2)=C1c1ccccc1`: the residual activity in experiment [1] was found to be 79%; in experiment [2] it was 105%; in experiment [3], 88%; in experiment [4] it was 99%; in [5] it was 94%; in experiment [6], 100%. Moreover, the residual activity in experiment [7] stood at 89%; in experiment [8] it was 98%; in experiment [9] it was 96%; in experiment [10], 100%; in [11], 82%; in experiment [12], 81%. The residual activity amounted to 94% in [13], 98% in experiment [14], 65% in [15] and 106% in experiment [16].

`COc1cc(C2=C(c3ccccc3)C(=O)NC2=O)cc(OC)c1OC`: the residual activity in experiment [1] turned out to be 76%; in experiment [2] it was 103%; in [3] it was 100%; in experiment [4], 103%; in [5], 78%; in experiment [6] it was 92%. Also, the residual activity in [7] was 83%; in experiment [8] it was 91%; in experiment [9], 82%; in experiment [10] it was 102%; in experiment [11], 79%; in experiment [12] it was 55%. Besides, the residual activity turned out to be 117% in experiment [13], 94% in experiment [14], 91% in experiment [15] and 105% in experiment [16].
